pIC50, pKi: −log10 of the molar value.
Tests used:
[1] = target: T1, Human immunodeficiency virus type 1 protease (Human immunodeficiency virus 1, UniProt Q72874); experiment: Inhibitory activity of the Compound was tested against HIV protease enzyme.
How it was run: (§1)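 HIV-1 protease from the BRU strain was expressed in a microbial host. Activity was followed as hydrolysis of the octapeptide substrate VSQN-β-naphthylalanine-PIV, using a modified version of Heimbach's method.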

[2] = target: T1, Human immunodeficiency virus type 1 protease; experiment: Inhibitory activity of the Compound was tested against HIV protease enzyme.(value reported by Roche group)
[3] = target: T1, Human immunodeficiency virus type 1 protease; experiment: Binding affinity against HIV Protease enzyme.(by Dixon analysis); how it was run: as §1
[4] = target: T1, Human immunodeficiency virus type 1 protease; experiment: (§2) Inhibitory activity of the Compound was tested against HIV protease enzyme
How it was run: (§3)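 HIV-1 protease (BRU strain), microbially expressed; activity followed as hydrolysis of the octapeptide substrate VSQN-β-naphthylalanine-PIV, using a modified literature method.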

[5] = target: T1, Human immunodeficiency virus type 1 protease; experiment: as §2; how it was run: as §3; remark: listed apart in the source
[6] = target: T1, Human immunodeficiency virus type 1 protease; experiment: Inhibitory activity of the Compound was tested against HIV protease enzyme.(value reported by Rich etal)
[7] = target: T1, Human immunodeficiency virus type 1 protease; experiment: Binding affinity against HIV protease enzyme.(by Dixon analysis); how it was run: as §1

| SMILES | pIC50 [1] | also measured |
| --- | --- | --- |
| CC(C)(C)NC(=O)[C@@H]1CCCN1C(=O)[C@@H](O)[C@H](Cc1ccccc1)NC(=O)[C@H](CC(N)=O)NC(=O)COc1ccc2ccccc2c1 | 8.89 | – |
| CC(C)(C)NC(=O)[C@@H]1CC2CCCCC2CN1C[C@@H](O)[C@H](Cc1ccccc1)NC(=O)[C@H](CC(N)=O)NC(=O)OCc1ccccc1 (stereo not given in full) | – | pIC50 [2]: > 8.57 |
| CC(C)(C)NC(=O)[C@@H]1CCCN1C(=O)[C@@H](O)[C@H](Cc1ccccc1)NC(=O)[C@H](CC(N)=O)NC(=O)COc1cccc2ccccc12 | 9.24 | pKi [3]: 9.40 |
| CC(C)(C)OC(=O)[C@@H]1CCCN1C[C@@H](O)[C@H](Cc1ccccc1)NC(=O)OCc1ccccc1 | – | pIC50 [2]: 5.19 |
| CC(C)(C)NC(=O)[C@@H]1CCCN1C(=O)[C@@H](O)[C@H](Cc1ccccc1)NC(=O)[C@H](CC(N)=O)NC(=O)OCc1ccccc1 | 8.13 | pKi [3]: 8.40 |
| CC[C@H](C)[C@H](NC(=O)[C@@H]1CCCN1C(=O)[C@@H](O)[C@H](Cc1ccccc1)NC(=O)[C@@H](CC(N)=O)NC(=O)OCc1ccccc1)C(=O)N[C@H](C(=O)OC)C(C)C | 8.51 | – |
| CC(C)(C)NC(=O)[C@@H]1C[C@@H]2CCCC[C@@H]2CN1C(=O)[C@@H](O)[C@H](Cc1ccccc1)NC(=O)[C@H](CC(N)=O)NC(=O)OCc1ccccc1 | 7.08 | – |
| CC[C@H](C)[C@H](NC(=O)[C@@H]1CCCN1C(=O)[C@H](O)[C@H](Cc1ccccc1)NC(=O)[C@H](CC(N)=O)NC(=O)OCc1ccccc1)C(=O)N[C@H](C(=O)OC)C(C)C | 7.60 | – |
| CC(C)(C)OC(=O)[C@@H]1CCCN1C[C@H](O)[C@H](Cc1ccccc1)NC(=O)[C@H](CC(N)=O)NC(=O)OCc1ccccc1 | – | pIC50 [4]: 6.89; pIC50 [5]: 6.74; pIC50 [6]: 6.35 |
| CC(C)(C)NC(=O)[C@@H]1CCCN1C(=O)C(=O)[C@H](Cc1ccccc1)NC(=O)[C@H](CC(N)=O)NC(=O)OCc1ccccc1 | 7.70 | – |
| CC(C)(C)NC(=O)[C@@H]1CCCN1C[C@@H](O)[C@H](Cc1ccccc1)NC(=O)[C@H](CC(N)=O)NC(=O)OCc1ccccc1 | – | pIC50 [2]: 6.68 |
| CC(C)(C)NC(=O)[C@@H]1CCCN1C(=O)C(=O)[C@H](Cc1ccccc1)NC(=O)OCc1ccccc1 | 6.22 | – |
| CC(C)[C@H](NC(=O)OCc1ccccc1)C(=O)N[C@@H](Cc1ccccc1)[C@H](O)C(=O)N1CCC[C@H]1C(=O)NC(C)(C)C | 8.37 | – |
| CC(C)(C)NC(=O)[C@@H]1CCCN1C(=O)[C@@H](O)[C@H](Cc1ccccc1)NC(=O)[C@H](CC(N)=O)NC(=O)c1ccc2ccccc2n1 | 8.96 | pKi [7]: 9.05 |
| CC(C)(C)NC(=O)[C@@H]1CCCCN1C(=O)[C@@H](O)[C@H](Cc1ccccc1)NC(=O)[C@H](CC(N)=O)NC(=O)OCc1ccccc1 | 7.59 | – |
| CC(C)(C)NC(=O)[C@@H]1CCCCN1C[C@@H](O)[C@H](Cc1ccccc1)NC(=O)[C@H](CC(N)=O)NC(=O)OCc1ccccc1 | – | pIC50 [2]: 7.74 |
| CC(C)(C)NC(=O)[C@@H]1CCCN1C(=O)[C@@H](O)[C@H](Cc1ccccc1)NC(=O)OCc1ccccc1 | 6.34 | – |
| CC(C)(C)NC(=O)[C@@H]1CCCN1C(=O)[C@H](O)[C@H](Cc1ccccc1)NC(=O)[C@H](CC(N)=O)NC(=O)OCc1ccccc1 | 5.51 | – |
| CC(C)(C)NC(=O)[C@@H]1C[C@@H]2CCCC[C@@H]2CN1C(=O)[C@@H](O)[C@H](Cc1ccccc1)NC(=O)[C@H](CC(N)=O)NC(=O)c1ccc2ccccc2n1 | 7.57 | – |
| CC(C)[C@H](NC(=O)COc1cccc2ccccc12)C(=O)N[C@@H](Cc1ccccc1)[C@H](O)C(=O)N1CCC[C@H]1C(=O)NC(C)(C)C | 8.72 | – |
